# Tests used:
# Assay type in all cases: functional
# Cavia porcellus [1] = species: Cavia porcellus; experiment: Effect on guinea pig T cell proliferation was tested by measuring the incorporation of [3H]-thymidine uptake at the concentration of 0 uM
# Summary of the method: (§1)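 Strain 2 female guinea pigs were immunized with 100 μg OVA in CFA split over the footpads. At day 14 they received mineral oil ip, and the exudate was collected 4 days later. T cells were enriched on nylon wool. 2×10^5 cells per well were cultured with 10% irradiated (2100 rads) exudate cells, OVA (10 μg/mL) and compound, for 72 h at 37 °C in 5% CO2. [3H]thymidine (1 μCi) was added 18-24 h before harvest. Triplicate wells; mean Δcpm ± SD.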
# Cavia porcellus [2] = species: Cavia porcellus; experiment: Effect on guinea pig T cell proliferation was tested by measuring the incorporation of [3H]thymidine uptake at the concentration of 10 uM; summary of the method: as §1
# Cavia porcellus [3] = species: Cavia porcellus; experiment: Effect on guinea pig T cell proliferation was tested by measuring the incorporation of [3H]-thymidine uptake at the concentration of 100 uM; summary of the method: as §1
# Cavia porcellus [4] = species: Cavia porcellus; experiment: Effect on guinea pig T cell proliferation was tested by measuring the incorporation of [3H]thymidine uptake at the concentration of 1000 uM; summary of the method: as §1
# Cavia porcellus [5] = species: Cavia porcellus; experiment: Effect on guinea pig T cell proliferation was tested by measuring the incorporation of [3H]thymidine uptake at the concentration of 500 uM; summary of the method: as §1
# Cavia porcellus [6] = species: Cavia porcellus; experiment: Effect on guinea pig T cell proliferation was tested by measuring the incorporation of [3H]thymidine uptake at the concentration of 750 uM; summary of the method: as §1
# Cavia porcellus [7] = species: Cavia porcellus; experiment: Effect on guinea pig T cell proliferation was tested by measuring the incorporation of [3H]thymidine uptake at the concentration of 250 uM; summary of the method: as §1
# Cavia porcellus [8] = species: Cavia porcellus; experiment: Inhibitory activity against [3H]thymidine uptake by cinnamyl 1-thioglycosides in guinea pig T cell proliferation; summary of the method: as §1
# Cavia porcellus [9] = species: Cavia porcellus; experiment: [3H]thymidine uptake was determined by liquid scintillation spectroscopy in ovalbumin pulsed Macrophages
# Summary of the method: (§2)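 Pretreatment protocol. Strain 2 female guinea pigs immunized with OVA in CFA (100 μg OVA; 0.1 mL/foot); mineral oil given ip at day 14, peritoneal exudate collected 4 days later. Nylon-wool-enriched T cells (PELs) and irradiated (2100 rads) exudate macrophages each incubated with sugar derivative 18 h at 37 °C, then washed. Macrophages pulsed with OVA 100 μg/mL for 1 h at 37 °C and washed. Viability adjusted by trypan blue; populations mixed and cultured 72 h at 37 °C. [3H]thymidine (1 μCi) added 18-24 h before harvest; read by liquid scintillation as mean Δcpm ×10^-3.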
# Cavia porcellus [10] = species: Cavia porcellus; experiment: [3H]thymidine uptake was determined by liquid scintillation spectroscopy in compound 4 pretreated OVA pulsed Macrophages plus OVA (10 ug/mL)
# Summary of the method: (§3)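 Guinea pig PELs and irradiated (2100 rads) exudate macrophages were each preincubated with compound (1 mM or 500 μM, depending on agent) for 18 h at 37 °C, then washed. Macrophages were pulsed with OVA 100 μg/mL for 1 h at 37 °C and washed. Cells were viability-adjusted by trypan blue and mixed, with or without OVA 10 μg/mL. Culture ran 72 h at 37 °C with [3H]thymidine read by scintillation, as mean Δcpm × 10^-3.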
# Cavia porcellus [11] = species: Cavia porcellus; experiment: [3H]thymidine uptake was determined by liquid scintillation spectroscopy in compound 4 treated Macrophages pretreated with 500 uM of 4 at 37 degree C for 18 h; conditions: in the assay text read “1 mM” for “500 uM”; summary of the method: as §3
# Cavia porcellus [12] = species: Cavia porcellus; experiment: [3H]thymidine uptake was determined by liquid scintillation spectroscopy in 4 pretreated OVA pulsed Macrophages plus OVA (10 ug/mL) pretreated with 500 uM of 4 at 37 degree C for 18 h; conditions: in the assay text read “1 mM” for “500 uM”; summary of the method: as §3
# Cavia porcellus [13] = species: Cavia porcellus; experiment: [3H]thymidine uptake was determined by liquid scintillation spectroscopy in Macrophages; summary of the method: as §3
# Cavia porcellus [14] = species: Cavia porcellus; experiment: [3H]-Thymidine uptake was determined by liquid scintillation spectroscopy in Macrophages pretreated with 500 uM of 4 at 37 degree C for 18 h; conditions: in the assay text read “1 mM” for “500 uM”; summary of the method: as §3
# Cavia porcellus [15] = species: Cavia porcellus; experiment: [3H]-Thymidine uptake was determined by liquid scintillation spectroscopy in OVA pulsed compound 4 pretreated Macrophages pretreated with 500 uM of 4 at 37 degree C for 18 h; conditions: in the assay text read “1 mM” for “500 uM”; summary of the method: as §3
# Cavia porcellus [16] = species: Cavia porcellus; experiment: [3H]thymidine uptake was determined by liquid scintillation spectroscopy in compound 2 treated Macrophages; summary of the method: as §3
# Mus musculus [17] = experiment: Compound was administered intraperitoneally to mice before increase in foot-pad thickness at a dose of 10 mg/kg; conditions: route intraperitoneal
# Summary of the method: (§4)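 DTH in A/J female mice (20-23 g): cyclophosphamide 200 mg/kg sc, then iv sensitization with 10^8 washed SRBC 3 days later. On day 6 after sensitization, one hind footpad challenged with 10^8 SRBC in 20 μL, the other given saline. Dosing ip or po to overnight-fasted mice 20 min before challenge. Swelling read at 24 and 48 h as antigen minus saline footpad (mm × 10), by constant-pressure caliper.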
# Mus musculus [18] = experiment: Compound was administered intraperitoneally to mice before increase in foot-pad thickness at a dose of 3 mg/kg; conditions: route intraperitoneal; summary of the method: as §4
# Mus musculus [19] = experiment: Compound was administered orally to mice before increase in foot-pad thickness at a dose of 10 mg/kg; conditions: route oral; summary of the method: as §4
# Mus musculus [20] = experiment: Compound was administered orally to mice before increase in foot-pad thickness at a dose of 3 mg/kg; conditions: route oral; summary of the method: as §4
# Mus musculus [21] = experiment: Compound was administered orally to mice before increase in foot-pad thickness at a dose of 30 mg/kg; conditions: route oral; summary of the method: as §4
# Mus musculus [22] = experiment: Percent reduction in mice after oral administration 10 mg/kg; summary of the method: as §4
# Mus musculus [23] = experiment: Percent reduction in mice after intraperitoneal administration 3 mg/kg; summary of the method: as §4
# Mus musculus [24] = experiment: Percent reduction in mice after intraperitoneal administration of 30 mg/kg; summary of the method: as §4
# Mus musculus [25] = experiment: Percent reduction in mice after oral administration 3 mg/kg; summary of the method: as §4
# Mus musculus [26] = experiment: Percent reduction in mice after oral administration of 30 mg/kg; summary of the method: as §4
# Mus musculus [27] = experiment: Percent reduction in mice after intraperitoneal administration 10 mg/kg; summary of the method: as §4
# Cavia porcellus [28] = species: Cavia porcellus; experiment: [3H]thymidine uptake was determined by liquid scintillation spectroscopy in ovalbumin (OVA) pulsed compound 4 treated Macrophages; summary of the method: as §2
# Mus musculus [29] = experiment: Compound was administered intraperitoneally to mice before increase in foot-pad thickness at a dose of 30 mg/kg; conditions: route intraperitoneal; summary of the method: as §4
smiles,measurement,setting,value
O=C(CCCCC1CCSS1)NCC1OC(SC/C=C/c2ccccc2)C(O)C(O)C1O (configuration not stated),Activity,Cavia porcellus [1],93.2 Δcpm x10e-3
same,Activity,Cavia porcellus [2],75.2 Δcpm x10e-3
same,Activity,Cavia porcellus [3],2.97 Δcpm x10e-3
same,Activity,Cavia porcellus [4],0.08 Δcpm x10e-3
same,Activity,Cavia porcellus [5],0 Δcpm x10e-3
same,Activity,Cavia porcellus [6],0 Δcpm x 10^-3
same,Activity,Cavia porcellus [7],0 Δcpm x10e-3
CC1OC(SC/C=C/c2ccccc2)C(O)C(O)C1O (stereo in doubt; 5),Activity,Cavia porcellus [1],147 Δcpm x10e-3
same,IC50,Cavia porcellus [8]; t-cell,525 µM
same,Activity,Cavia porcellus [2],144 Δcpm x10e-3
same,Activity,Cavia porcellus [3],130 Δcpm x10e-3
same,Activity,Cavia porcellus [4],17.5 Δcpm x10e-3
same,Activity,Cavia porcellus [5],66.6 Δcpm x10e-3
same,Activity,Cavia porcellus [6],31.8 Δcpm x 10^-3
same,Activity,Cavia porcellus [7],109 Δcpm x10e-3
OCC1OC(OCC2OC(SCC=Cc3ccccc3)C(O)C(O)C2O)C(O)C(O)C1O (configuration not stated),Activity,Cavia porcellus [1],86.9 Δcpm x10e-3
same,IC50,"Cavia porcellus [8]; Cavia porcellus, T-cell",340 µM
same,Activity,Cavia porcellus [2],64.2 Δcpm x10e-3
same,Activity,Cavia porcellus [3],54.9 Δcpm x10e-3
same,Activity,Cavia porcellus [4],3.85 Δcpm x10e-3
same,Activity,Cavia porcellus [5],28.9 Δcpm x10e-3
same,Activity,Cavia porcellus [6],13.04 µM
same,Activity,Cavia porcellus [7],34.1 Δcpm x10e-3
CC(=O)NCC1OC(SC/C=C/c2ccccc2)C(O)C(O)C1O (configuration not stated),Activity,Cavia porcellus [1],79.8 Δcpm x10e-3
same,Activity,Cavia porcellus [2],70.7 Δcpm x10e-3
same,Activity,Cavia porcellus [3],66.6 Δcpm x10e-3
same,Activity,Cavia porcellus [4],36 Δcpm x10e-3
same,Activity,Cavia porcellus [5],39.3 Δcpm x10e-3
same,Activity,Cavia porcellus [6],38.8 Δcpm x 10^-3
same,Activity,Cavia porcellus [7],52.9 Δcpm x10e-3
CC1OC(SC/C=C/c2ccccc2)C(O)C(O)C1O (stereo in doubt; 4),Delta cpm x10e-3,Cavia porcellus [9],141.55
same,Activity,Cavia porcellus [1],72.8 Δcpm x10e-3
same,IC50,Cavia porcellus [8]; t-cell,160 µM
same,Activity,Cavia porcellus [2],93.6 Δcpm x10e-3
same,Activity,Cavia porcellus [3],62.1 Δcpm x10e-3
same,Activity,Cavia porcellus [4],0.06 Δcpm x10e-3
same,Activity,Cavia porcellus [5],1.51 Δcpm x10e-3
same,Activity,Cavia porcellus [6],0.02 Δcpm x 10^-3
same,Delta cpm x10e-3,Cavia porcellus [10],139.97
same,Delta cpm x10e-3,Cavia porcellus [11],2.81
same,Delta cpm x10e-3,Cavia porcellus [12],49.95
same,Delta cpm x10e-3,Cavia porcellus [13],6.67
same,Delta cpm x10e-3,Cavia porcellus [14],4.75
same,Delta cpm x10e-3,Cavia porcellus [15],33.97
same,Delta cpm x10e-3,Cavia porcellus [16],4.89
same,Activity,Mus musculus [17],2.78 mm x10
same,Activity,Mus musculus [18],4.6 mm x10
same,Activity,Mus musculus [19],0.96 mm x10
same,Activity,Mus musculus [20],0.98 mm x10
same,Activity,Mus musculus [21],0.77 mm x10
same,Reduction,Mus musculus [22],18%
same,Reduction,Mus musculus [23],13%
same,Reduction,Mus musculus [24],56%
same,Reduction,Mus musculus [25],16%
same,Reduction,Mus musculus [26],34%
same,Reduction,Mus musculus [27],47%
same,Delta cpm x10e-3,Cavia porcellus [28],104.36
same,Activity,Cavia porcellus [7],5.8 Δcpm x10e-3
same,Activity,Mus musculus [29],2.34 mm x10
CC1OC(SC/C=C/c2ccccc2)C(O)C(O)C1O (stereo in doubt; 6),Activity,Cavia porcellus [1],93.5 Δcpm x10e-3
same,IC50,Cavia porcellus [8]; t-cell,750 µM
same,Activity,Cavia porcellus [2],115 Δcpm x10e-3
same,Activity,Cavia porcellus [3],101 Δcpm x10e-3
same,Activity,Cavia porcellus [4],5.97 Δcpm x10e-3
same,Activity,Cavia porcellus [5],36.4 Δcpm x10e-3
same,Activity,Cavia porcellus [6],12.8 Δcpm x 10^-3
same,Activity,Cavia porcellus [7],59.7 Δcpm x10e-3
